These results are taken from ChEMBL document CHEMBL2401716, “Design and stereoselective synthesis of novel isosteviol-fused pyrazolines and pyrazoles as potential anticancer agents” (Eur J Med Chem, 2013).

What is called IC50 is the concentration needed to halve the response being measured. The low end stands for greater potency in that assay, the high end for weaker potency in that assay.

Common to all, as to assay type: functional, cell-based
One assay deals with SGC-7901. In words: Antiproliferative activity against human SGC7901 cells after 48 hrs by MTT assay. As to conditions: SGC-7901, 48 h. Summed up: (§1)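 Cells seeded in 96-well plates and exposed to compounds for 48 h at 37 °C, 5% CO2. MTT (0.5 mg/mL) then added for 4 h. Supernatant removed, formazan dissolved in DMSO, and OD read at 570 nm. Cisplatin served as positive control.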
On the technique in general: Tetrazolium dyes change colour on reduction, which living cells bring about.

Another assay has as its system HeLa. The experiment in a line: Antiproliferative activity against human HeLa cells after 48 hrs by MTT assay. Summed up:
as §1

The next assay concerns A549. The experiment in a line: Antiproliferative activity against human A549 cells after 48 hrs by MTT assay. Conditions: A549, 48 h. The procedure, abridged:
as §1

Another assay relates to Raji. The experiment in a line: Antiproliferative activity against human Raji cells after 48 hrs by MTT assay. The procedure, abridged: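 Human B-lymphoma Raji line kept in RPMI-1640 with 10% FBS and 100 U/mL penicillin at 37 °C, 5% CO2, humidified. Cells were plated in 96 wells and treated with compounds for 48 h. MTT (0.5 mg/mL) was added for 4 h, then formazan was taken up in DMSO after supernatant removal and read at 570 nm. Cisplatin served as positive control.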

Where only a bound is given, the exact number is not on record here.

For `CCOC(=O)[C@]1(C)CCC[C@@]2(C)[C@@H]3CC[C@@]4(C)C[C@]3(CC[C@@H]21)[C@@H]1CN(c2ccc(Br)cc2)N=C14`, the 50% inhibitory concentration (IC50) with SGC-7901, in the assay on HeLa, with A549 and in the assay with Raji was greater than 50 µM each time.
As for `CCOC(=O)[C@]1(C)CCC[C@@]2(C)[C@@H]3CC[C@@]4(C)C[C@]3(CC[C@@H]21)[C@@H]1CN(c2ccccc2C)N=C14`, the half-inhibitory concentration (IC50) in the assay with SGC-7901 was greater than 50 µM; with HeLa, greater than 50 µM; with A549, greater than 50 µM; in the assay on Raji it was 19.9 µM.
Turning to `CCOC(=O)[C@]1(C)CCC[C@@]2(C)[C@@H]3CC[C@@]4(C)C[C@]3(CC[C@@H]21)[C@@H]1CN(c2cccc(C)c2)N=C14`, the IC50 in the assay with SGC-7901, in the assay on HeLa, in the assay on A549 and in the assay with Raji was greater than 50 µM throughout.
Consider `CCOC(=O)[C@]1(C)CCC[C@@]2(C)[C@@H]3CC[C@@]4(C)C[C@]3(CC[C@@H]21)[C@@H]1CN(c2ccc(OC)cc2)N=C14`, for which the concentration for half-maximal inhibition (IC50) was determined as 34 µM with SGC-7901, 31.2 µM with HeLa, 17.8 µM in the assay on A549 and 12.2 µM in the assay with Raji.
The corresponding values for `CCOC(=O)[C@]1(C)CCC[C@@]2(C)[C@@H]3CC[C@@]4(C)C[C@]3(CC[C@@H]21)[C@@H]1CN(c2cccc([N+](=O)[O-])c2)N=C14` are greater than 50 µM, greater than 50 µM, greater than 50 µM and greater than 50 µM.
The corresponding values for `CCOC(=O)[C@]1(C)CCC[C@@]2(C)[C@@H]3CC[C@@]4(C)C[C@]3(CC[C@@H]21)[C@@H]1CN(c2ccc(F)cc2F)N=C14` are greater than 50 µM, greater than 50 µM, greater than 50 µM and 13.5 µM.
The corresponding values for `CCOC(=O)[C@]1(C)CCC[C@@]2(C)[C@@H]3CC[C@@]4(C)C[C@]3(CC[C@@H]21)[C@@H]1CN(c2cc(F)ccc2F)N=C14` are greater than 50 µM, greater than 50 µM, 20.2 µM and 27.4 µM.
Consider `CCOC(=O)[C@]1(C)CCC[C@@]2(C)[C@@H]3CC[C@@]4(C)C[C@]3(CC[C@@H]21)[C@@H]1CN(c2cccc(Cl)c2Cl)N=C14`, for which the IC50 in the assay on SGC-7901 is greater than 50 µM; with HeLa, greater than 50 µM; in the assay on A549, greater than 50 µM; in the assay with Raji, 22.1 µM.
Take `CCOC(=O)[C@]1(C)CCC[C@@]2(C)[C@@H]3CC[C@@]4(C)C[C@]3(CC[C@@H]21)[C@@H]1CN(c2ccc(Cl)cc2Cl)N=C14`: the IC50 was greater than 50 µM with SGC-7901, greater than 50 µM in the assay with HeLa, greater than 50 µM in the assay with A549 and 22.9 µM in the assay on Raji.
As to `CCOC(=O)[C@]1(C)CCC[C@@]2(C)[C@@H]3CC[C@@]4(C)C[C@]3(CC[C@@H]21)[C@@H]1CN(c2cc(Cl)ccc2Cl)N=C14`, the 50% inhibitory concentration (IC50) in the assay on SGC-7901 was greater than 50 µM; in the assay with HeLa, greater than 50 µM; in the assay with A549 it was greater than 50 µM; with Raji it was 25.6 µM.
For the molecule `CCOC(=O)[C@]1(C)CCC[C@@]2(C)[C@@H]3CC[C@@]4(C)C[C@]3(CC[C@@H]21)[C@@H]1CN(c2c(Cl)cccc2Cl)N=C14`, the half-maximal inhibitory concentration (IC50) in the assay with SGC-7901 was greater than 50 µM; in the assay on HeLa, greater than 50 µM; in the assay on A549, 11.6 µM; in the assay with Raji it was greater than 50 µM.
For the molecule `CCOC(=O)[C@]1(C)CCC[C@@]2(C)[C@@H]3CC[C@@]4(C)C[C@]3(CC[C@@H]21)[C@@H]1CN(c2ccc(Cl)c(Cl)c2)N=C14`, the concentration for half-maximal inhibition (IC50) in the assay on SGC-7901, in the assay on HeLa, in the assay with A549 and in the assay with Raji was greater than 50 µM in each case.
With `CCOC(=O)[C@]1(C)CCC[C@@]2(C)[C@@H]3CC[C@@]4(C)C[C@]3(CC[C@@H]21)[C@@H]1CN(c2cc(Cl)cc(Cl)c2)N=C14`, the IC50 with SGC-7901 is greater than 50 µM; in the assay with HeLa, 24.6 µM; in the assay with A549, greater than 50 µM; in the assay with Raji, greater than 50 µM.
`CCOC(=O)[C@]1(C)CCC[C@@]2(C)[C@@H]3CC[C@@]4(C)C[C@]3(CC[C@@H]21)[C@@H]1CN(c2ccc(C)cc2C)N=C14`: the half-inhibitory concentration (IC50) is 28.5 µM with SGC-7901, greater than 50 µM in the assay on HeLa, greater than 50 µM in the assay with A549 and 11.2 µM in the assay with Raji.
As for `CCOC(=O)[C@]1(C)CCC[C@@]2(C)[C@@H]3CC[C@@]4(C)C[C@]3(CC[C@@H]21)[C@@H]1CN(c2cc(C)ccc2C)N=C14`, the IC50 with SGC-7901 was 22.5 µM; in the assay with HeLa, 30.3 µM; in the assay with A549, greater than 50 µM; in the assay with Raji it was 12.6 µM.
For `CCOC(=O)[C@]1(C)CCC[C@@]2(C)[C@@H]3CC[C@@]4(C)C[C@]3(CC[C@@H]21)[C@@H]1CN(c2cc(C)cc(C)c2)N=C14`, in that order: greater than 50 µM, greater than 50 µM, greater than 50 µM and greater than 50 µM.
For `CCOC(=O)[C@]1(C)CCC[C@@]2(C)[C@@H]3CC[C@@]4(C)C[C@]3(CC[C@@H]21)c1cnn(-c2ccccc2)c14`, in that order: 17.6 µM, 42.5 µM, 25.4 µM and 11.4 µM.
For the molecule `CCOC(=O)[C@]1(C)CCC[C@@]2(C)[C@@H]3CC[C@@]4(C)C[C@]3(CC[C@@H]21)c1cnn(-c2ccc(Cl)cc2)c14`, the half-maximal inhibitory concentration (IC50) in the assay with SGC-7901 was 8.44 µM; in the assay with HeLa, greater than 50 µM; in the assay with A549, 35.3 µM; in the assay with Raji it was 13.8 µM.
With `CCOC(=O)[C@]1(C)CCC[C@@]2(C)[C@@H]3CC[C@@]4(C)C[C@]3(CC[C@@H]21)c1cnn(-c2ccccc2Br)c14`, the concentration for half-maximal inhibition (IC50) with SGC-7901 amounted to 30.3 µM; in the assay on HeLa, 41.1 µM; with A549 it was 17.4 µM; with Raji, 11.3 µM.
`CCOC(=O)[C@]1(C)CCC[C@@]2(C)[C@@H]3CC[C@@]4(C)C[C@]3(CC[C@@H]21)c1cnn(-c2ccccc2[N+](=O)[O-])c14`: the IC50 with SGC-7901 was 15.6 µM; in the assay on HeLa it was greater than 50 µM; in the assay on A549, 42.3 µM; in the assay on Raji, 14.3 µM.
On to `CCOC(=O)[C@]1(C)CCC[C@@]2(C)[C@@H]3CC[C@@]4(C)C[C@]3(CC[C@@H]21)c1cnn(-c2ccc([N+](=O)[O-])cc2)c14`, for which the IC50 is greater than 50 µM with SGC-7901, greater than 50 µM in the assay on HeLa, greater than 50 µM in the assay with A549 and 10.2 µM with Raji.
On to `CCOC(=O)[C@]1(C)CCC[C@@]2(C)[C@@H]3CC[C@@]4(C)C[C@]3(CC[C@@H]21)c1cnn(-c2cc(Cl)ccc2Cl)c14`, for which the IC50 is greater than 50 µM with SGC-7901, greater than 50 µM with HeLa, greater than 50 µM in the assay with A549 and 11.7 µM in the assay on Raji.
Regarding `CCOC(=O)[C@]1(C)CCC[C@@]2(C)[C@@H]3CC[C@@]4(C)C[C@]3(CC[C@@H]21)c1cnn(-c2ccc(Cl)c(Cl)c2)c14`, the IC50 in the assay with SGC-7901 was greater than 50 µM; in the assay with HeLa, greater than 50 µM; in the assay with A549 it was greater than 50 µM; in the assay with Raji, 17.1 µM.
Regarding `CCOC(=O)[C@]1(C)CCC[C@@]2(C)[C@@H]3CC[C@@]4(C)C[C@]3(CC[C@@H]21)c1cnn(-c2cc(Cl)cc(Cl)c2)c14`, the half-maximal inhibitory concentration (IC50) is greater than 50 µM with SGC-7901, greater than 50 µM in the assay with HeLa, greater than 50 µM with A549 and 15.8 µM with Raji.
For the molecule `CCOC(=O)[C@]1(C)CCC[C@@]2(C)[C@@H]3CC[C@@]4(C)C[C@]3(CC[C@@H]21)c1cnn(-c2cc(C)cc(C)c2)c14`, the IC50 in the assay with SGC-7901 is greater than 50 µM; in the assay on HeLa, greater than 50 µM; with A549 it was greater than 50 µM; with Raji, 12.5 µM.
In the case of `CCOC(=O)[C@]1(C)CCC[C@@]2(C)[C@@H]3CC[C@@]4(C)C[C@]3(CC[C@@H]21)[C@@H]1CN(c2ccccc2)N=C14`, the IC50 was greater than 50 µM in the assay on SGC-7901, greater than 50 µM in the assay on HeLa, 28.3 µM in the assay with A549 and 14 µM in the assay on Raji.
As to `CCOC(=O)[C@]1(C)CCC[C@@]2(C)[C@@H]3CC[C@@]4(C)C[C@]3(CC[C@@H]21)[C@@H]1CN(c2ccccc2F)N=C14`, the IC50 with SGC-7901 was 34.7 µM; in the assay on HeLa, greater than 50 µM; in the assay with A549 it was 32.6 µM; in the assay with Raji, 17.2 µM.
The corresponding values for `CCOC(=O)[C@]1(C)CCC[C@@]2(C)[C@@H]3CC[C@@]4(C)C[C@]3(CC[C@@H]21)[C@@H]1CN(c2cccc(F)c2)N=C14` are greater than 50 µM, greater than 50 µM, greater than 50 µM and 29.1 µM.
For `CCOC(=O)[C@]1(C)CCC[C@@]2(C)[C@@H]3CC[C@@]4(C)C[C@]3(CC[C@@H]21)[C@@H]1CN(c2ccccc2Cl)N=C14`, in that order: greater than 50 µM, greater than 50 µM, greater than 50 µM and greater than 50 µM.
For `CCOC(=O)[C@]1(C)CCC[C@@]2(C)[C@@H]3CC[C@@]4(C)C[C@]3(CC[C@@H]21)[C@@H]1CN(c2ccc(Cl)cc2)N=C14`, in that order: greater than 50 µM, greater than 50 µM, greater than 50 µM and greater than 50 µM.
For the molecule `CCOC(=O)[C@]1(C)CCC[C@@]2(C)[C@@H]3CC[C@@]4(C)C[C@]3(CC[C@@H]21)[C@@H]1CN(c2cccc(Br)c2)N=C14`, the IC50 in the assay on SGC-7901 was greater than 50 µM; with HeLa, greater than 50 µM; with A549 it was greater than 50 µM; in the assay with Raji, 25.1 µM.
Regarding `CCOC(=O)[C@]1(C)CCC[C@@]2(C)[C@@H]3CC[C@@]4(C)C[C@]3(CC[C@@H]21)[C@@H]1CN(c2ccc([N+](=O)[O-])cc2)N=C14`, the IC50 in the assay on SGC-7901, in the assay on HeLa, with A549 and with Raji was greater than 50 µM each time.
